Assay results from ChEMBL document CHEMBL1123506, “Unsaturated heterocyclic amines as potent time-dependent inhibitors of dopamine beta-hydroxylase” (J Med Chem, 1986).

Tests used:
Rattus norvegicus [1] = test: Compound was evaluated for the antihypertensive activity against DBH in conscious spontaneously hypertensive rats at the 100 doses (mg/Kg ip) after 3h.; type: functional
How it was run: (§1)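 Conscious spontaneously hypertensive rats dosed intraperitoneally at 10, 30 or 100 mg/kg, n = 4–6 per group. Read-out is maximal change in mean arterial blood pressure (mmHg, mean ± SD), with duration of response in hours.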

[2] = molecular target: T1, Dopamine beta-hydroxylase (Bos taurus) (UniProt P15101); test: Compound was determined for the kinetic constant against Dopamine beta hydroxylase purified from beef adrenals, catalytic constant (kcat)
T1 sequence (whole entry): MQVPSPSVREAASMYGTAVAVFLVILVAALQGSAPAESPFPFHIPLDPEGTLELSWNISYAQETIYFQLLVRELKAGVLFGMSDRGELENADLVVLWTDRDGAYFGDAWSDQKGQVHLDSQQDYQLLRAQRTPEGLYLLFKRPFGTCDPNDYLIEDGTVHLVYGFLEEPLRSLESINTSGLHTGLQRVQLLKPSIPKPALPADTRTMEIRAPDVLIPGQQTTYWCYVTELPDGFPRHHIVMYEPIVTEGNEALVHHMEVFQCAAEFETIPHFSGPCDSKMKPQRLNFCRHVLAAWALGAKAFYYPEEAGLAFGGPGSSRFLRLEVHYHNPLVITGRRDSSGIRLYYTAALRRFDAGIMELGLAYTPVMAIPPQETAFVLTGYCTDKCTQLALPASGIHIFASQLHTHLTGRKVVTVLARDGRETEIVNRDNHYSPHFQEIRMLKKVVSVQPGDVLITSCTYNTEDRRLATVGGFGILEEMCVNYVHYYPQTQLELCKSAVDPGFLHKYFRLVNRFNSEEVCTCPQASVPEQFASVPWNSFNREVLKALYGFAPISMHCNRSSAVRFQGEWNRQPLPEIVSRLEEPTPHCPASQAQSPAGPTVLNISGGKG
How it was run: (§2)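 Bovine adrenal DBH, purified to homogeneity. Aliquots withdrawn at timed intervals and diluted into assay medium with 1 mM tyramine. Residual activity measured as octopamine formed, by reverse-phase HPLC with fluorescence detection. KI and kcat from Kitz–Wilson plot of t1/2 versus 1/I; kcat/KI calculated.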

[3] = molecular target: T2, Dopamine beta-hydroxylase (Bos taurus, UniProt P15101); test: Compound was determined for the kinetic constant against Dopamine beta hydroxylase purified from beef adrenals, inhibitory constant (Ki); how it was run: as §2
T2 sequence (P15101 whole entry): T1 sequence (whole entry)

[4] = The ratio of Kinetic constant K cat / Ki of Dopamine Beta-hydroxylase inhibitor.; how it was run: as §2
Rattus norvegicus [5] = test: Compound was evaluated for the antihypertensive activity against DBH in conscious spontaneously hypertensive rats at the 30 doses (mg/Kg ip) after 6h.; type: functional; how it was run: as §1
Rattus norvegicus [6] = test: Compound was evaluated for the antihypertensive activity against DBH in conscious spontaneously hypertensive rats at the 100 doses (mg/Kg ip) after 79h.; type: functional; how it was run: as §1
Rattus norvegicus [7] = test: Compound was evaluated for the antihypertensive activity against DBH in conscious spontaneously hypertensive rats at the 10 doses (mg/Kg ip) after 1h.; type: functional; how it was run: as §1
Rattus norvegicus [8] = test: Compound was evaluated for the antihypertensive activity against DBH in conscious spontaneously hypertensive rats at the 30 doses (mg/Kg ip) after 30h.; type: functional; how it was run: as §1
Rattus norvegicus [9] = test: Compound was evaluated for the antihypertensive activity against DBH in conscious spontaneously hypertensive rats at the 100 doses (mg/Kg ip). (MBP= mean arterial blood pressure)
Rattus norvegicus [10] = test: Compound was evaluated for the antihypertensive activity against DBH in conscious spontaneously hypertensive rats at the 30 doses (mg/Kg ip) after >1h. (MBP= mean arterial blood pressure); type: functional, Artery; how it was run: as §1
Rattus norvegicus [11] = test: Compound was evaluated for the antihypertensive activity against DBH in conscious spontaneously hypertensive rats at the 100 doses (mg/Kg ip) after 70h.; type: functional; how it was run: as §1
Rattus norvegicus [12] = test: Compound was evaluated for the antihypertensive activity against DBH in conscious spontaneously hypertensive rats at the 30 doses (mg/Kg ip) after 43h.; type: functional; how it was run: as §1
Rattus norvegicus [13] = test: Compound was evaluated for the antihypertensive activity against DBH in conscious spontaneously hypertensive rats at the 30 doses (mg/Kg ip) after 1h.; type: functional; how it was run: as §1
Rattus norvegicus [14] = test: Compound was evaluated for the antihypertensive activity against DBH in conscious spontaneously hypertensive rats at the 100 doses (mg/Kg ip) after 2 hr.; type: functional; how it was run: as §1
Rattus norvegicus [15] = test: Compound was evaluated for the antihypertensive activity against DBH in conscious spontaneously hypertensive rats at the 30 doses (mg/Kg i.p.) after 3hr.; type: functional
How it was run: (§3)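 Conscious spontaneously hypertensive rats received a single intraperitoneal dose; the paper's dose levels were 10, 30 and 100 mg/kg. Mean arterial blood pressure was monitored. Values are the maximal change in mmHg and the duration of the response in h. Groups were n = 4–6, reported as mean ± SD.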

Rattus norvegicus [16] = test: Compound was evaluated for the antihypertensive activity against DBH in conscious spontaneously hypertensive rats at the 30 doses (mg/Kg ip) after 9 hr (MBP= mean arterial blood pressure); type: functional, Artery; how it was run: as §3

| SMILES | k cat [2] | Ki [3] | k cat/Ki [4] | further results |
| --- | --- | --- | --- | --- |
| C=C(CN)c1ccoc1 | 0.077 -1/min | 230 µM | 5.57 M⁻¹ s⁻¹ | Max MBP (Rattus norvegicus [1]): -21 mmHg; Max MBP (Rattus norvegicus [5]): -20 mmHg |
| CC#Cc1ccccc1 | 0.06 -1/min | 20000 µM | 0.1 M⁻¹ s⁻¹ | – |
| C=C(CN)c1ccco1 | 0.13 -1/min | 410 µM | 5.28 M⁻¹ s⁻¹ | Max MBP (Rattus norvegicus [6]): -69 mmHg; Max MBP (Rattus norvegicus [7]): -10 mmHg; Max MBP (Rattus norvegicus [8]): -26 mmHg |
| C=C(CNC)c1cccs1 | 0.00163 s⁻¹ | 2150 µM | 0.733 M⁻¹ s⁻¹ | Max MBP (Rattus norvegicus [9]): -16 mmHg; Max MBP (Rattus norvegicus [10]): -23 mmHg |
| C=C(CN)c1ccccc1 | 0.04 -1/min | 13000 µM | 0.05 M⁻¹ s⁻¹ | – |
| C=C(CN)c1cccs1 | 0.124 -1/min | 35 µM | 59 M⁻¹ s⁻¹ | Max MBP (Rattus norvegicus [7]): -19 mmHg; Max MBP (Rattus norvegicus [11]): -34 mmHg; Max MBP (Rattus norvegicus [12]): -36 mmHg |
| C=C(CN)c1ccsc1 | 0.147 -1/min | 570 µM | 4.28 M⁻¹ s⁻¹ | Max MBP (Rattus norvegicus [13]): -18 mmHg; Max MBP (Rattus norvegicus [14]): -54 mmHg |
| NCC#Cc1ccccc1 | 0.07 -1/min | 21 µM | 55.5 M⁻¹ s⁻¹ | Max MBP (Rattus norvegicus [15]): -13 mmHg |
| C=C(c1cccs1)C(C)N (stereo unspecified) | 0.000967 s⁻¹ | 360 µM | 2.68 M⁻¹ s⁻¹ | Max MBP (Rattus norvegicus [16]): -16 mmHg |
